Data: ChEMBL document CHEMBL4270530, “Surmounting the resistance against EGFR inhibitors through the development of thieno[2,3-d]pyrimidine-based dual EGFR/HER2 inhibitors” (Eur J Med Chem, 2018)

Assays:
Type in all cases: functional
NCI-H226 = experiment: Growth inhibition of human NCI-H226 cells assessed as cell growth at 10 uM incubated for 48 hrs by sulforhodamine B assay relative to control; conditions: NCI-H226, 48 h, read-out: Activity
Outline: (§1)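 NCI-60 one-dose screen run by the NCI Developmental Therapeutics Program at a single 10 µM concentration; growth percent read from the one-dose mean graph.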

HT-29 = experiment: Growth inhibition of human HT-29 cells assessed as cell growth at 10 uM incubated for 48 hrs by sulforhodamine B assay relative to control; conditions: HT-29, 48 h, read-out: Activity; outline: as §1
MOLT-4 = experiment: Growth inhibition of human MOLT4 cells assessed as cell growth at 10 uM incubated for 48 hrs by sulforhodamine B assay relative to control; conditions: MOLT-4, 48 h, read-out: Activity; outline: as §1
A549 = experiment: Growth inhibition of human A549/ATCC cells assessed as cell growth at 10 uM incubated for 48 hrs by sulforhodamine B assay relative to control; conditions: A549, 48 h, read-out: Activity; outline: as §1
M14 = experiment: Growth inhibition of human M14 cells assessed as cell growth at 10 uM incubated for 48 hrs by sulforhodamine B assay relative to control; conditions: M14, 48 h, read-out: Activity; outline: as §1
KM12 = experiment: Growth inhibition of human KM12 cells assessed as cell growth at 10 uM incubated for 48 hrs by sulforhodamine B assay relative to control; conditions: KM12, 48 h, read-out: Activity; outline: as §1
SN12C = experiment: Growth inhibition of human SN12C cells assessed as cell growth at 10 uM incubated for 48 hrs by sulforhodamine B assay relative to control; conditions: read-out: Activity; outline: as §1
MDA-MB-231 = experiment: Growth inhibition of human MDA-MB-231 cells assessed as cell growth at 10 uM incubated for 48 hrs by sulforhodamine B assay relative to control; conditions: MDA-MB-231, 48 h, read-out: Activity; outline: as §1
U-251 = experiment: Growth inhibition of human U251 cells assessed as cell growth at 10 uM incubated for 48 hrs by sulforhodamine B assay relative to control; conditions: U-251, 48 h, read-out: Activity
Outline: (§2)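 NCI-60 single-dose screen at 10 µM run by the NCI Developmental Therapeutics Program; growth percent read from the one-dose mean graph, with percent inhibition approximated from those growth-percent values.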

SK-MEL-2 = experiment: Growth inhibition of human SK-MEL-2 cells assessed as cell growth at 10 uM incubated for 48 hrs by sulforhodamine B assay relative to control; conditions: SK-MEL-2, 48 h, read-out: Activity; outline: as §1
A498 = experiment: Growth inhibition of human A498 cells assessed as cell growth at 10 uM incubated for 48 hrs by sulforhodamine B assay relative to control; conditions: A498, 48 h, read-out: Activity; outline: as §1
LOX IMVI = experiment: Growth inhibition of human LOXIMVI cells assessed as cell growth at 10 uM incubated for 48 hrs by sulforhodamine B assay relative to control; conditions: read-out: Activity; outline: as §1
MCF7 = experiment: Growth inhibition of human MCF7 cells assessed as cell growth at 10 uM incubated for 48 hrs by sulforhodamine B assay relative to control; conditions: MCF7, 48 h, read-out: Activity; outline: as §1
UO-31 = experiment: Growth inhibition of human UO31 cells assessed as cell growth at 10 uM incubated for 48 hrs by sulforhodamine B assay relative to control; conditions: UO-31, 48 h, read-out: Activity; outline: as §2
SK-OV-3 = experiment: Growth inhibition of human SKOV3 cells at 10 uM incubated for 48 hrs by sulforhodamine B assay relative to control; conditions: SK-OV-3, 48 h, read-out: GI; outline: as §1
HL-60(TB) = experiment: Growth inhibition of human HL-60(TB) cells assessed as cell growth at 10 uM incubated for 48 hrs by sulforhodamine B assay relative to control; conditions: HL-60, 48 h, read-out: Activity
Outline: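 Single-dose (10 µM) screen across the full NCI-60 panel, run by the NCI Developmental Therapeutics Program. Read-out is growth percent relative to untreated control, taken from the NCI one-dose mean graph.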

NCI-H23 = experiment: Growth inhibition of human NCI-H23 cells assessed as cell growth at 10 uM incubated for 48 hrs by sulforhodamine B assay relative to control; conditions: NCI-H23, 48 h, read-out: Activity; outline: as §1
HCT-15 = experiment: Growth inhibition of human HCT15 cells assessed as cell growth at 10 uM incubated for 48 hrs by sulforhodamine B assay relative to control; conditions: HCT-15, 48 h, read-out: Activity; outline: as §1
SF-539 = experiment: Growth inhibition of human SF539 cells assessed as cell growth at 10 uM incubated for 48 hrs by sulforhodamine B assay relative to control; conditions: SF-539, 48 h, read-out: Activity; outline: as §1
NCI-H322M = experiment: Growth inhibition of human NCI-H322M cells at 10 uM incubated for 48 hrs by sulforhodamine B assay relative to control; conditions: read-out: GI; outline: as §1
SR = experiment: Growth inhibition of human SR cells assessed as cell growth at 10 uM incubated for 48 hrs by sulforhodamine B assay relative to control; conditions: read-out: Activity; outline: as §2
Malme-3M = experiment: Growth inhibition of human MALME-3M cells assessed as cell growth at 10 uM incubated for 48 hrs by sulforhodamine B assay relative to control; conditions: read-out: Activity; outline: as §1
HOP-92 = experiment: Growth inhibition of human HOP92 cells assessed as cell growth at 10 uM incubated for 48 hrs by sulforhodamine B assay relative to control; conditions: HOP-92, 48 h, read-out: Activity; outline: as §1
HCC 2998 = experiment: Growth inhibition of human HCC2998 cells assessed as cell growth at 10 uM incubated for 48 hrs by sulforhodamine B assay relative to control; conditions: HCC 2998, 48 h, read-out: Activity; outline: as §1
RXF 393 = experiment: Growth inhibition of human RXF393 cells assessed as cell growth at 10 uM incubated for 48 hrs by sulforhodamine B assay relative to control; conditions: RXF 393, 48 h, read-out: Activity; outline: as §1
Hs-578T = experiment: Growth inhibition of human Hs 578T cells assessed as cell growth at 10 uM incubated for 48 hrs by sulforhodamine B assay relative to control; conditions: read-out: Activity; outline: as §1
HCT-116 = experiment: Growth inhibition of human HCT116 cells assessed as cell growth at 10 uM incubated for 48 hrs by sulforhodamine B assay relative to control; conditions: HCT-116, 48 h, read-out: Activity; outline: as §1
NCI-H522 = experiment: Growth inhibition of human NCI-H522 cells assessed as cell growth at 10 uM incubated for 48 hrs by sulforhodamine B assay relative to control; conditions: NCI-H522, 48 h, read-out: Activity; outline: as §1
OVCAR-4 = experiment: Growth inhibition of human OVCAR4 cells assessed as cell growth at 10 uM incubated for 48 hrs by sulforhodamine B assay relative to control; conditions: OVCAR-4, 48 h, read-out: Activity; outline: as §1
EKVX = experiment: Growth inhibition of human EKVX cells at 10 uM incubated for 48 hrs by sulforhodamine B assay relative to control; conditions: read-out: GI; outline: as §1
T47D = experiment: Growth inhibition of human T47D cells assessed as cell growth at 10 uM incubated for 48 hrs by sulforhodamine B assay relative to control; conditions: read-out: Activity; outline: as §2
SK-MEL-5 = experiment: Growth inhibition of human SK-MEL-5 cells assessed as cell growth at 10 uM incubated for 48 hrs by sulforhodamine B assay relative to control; conditions: SK-MEL-5, 48 h, read-out: Activity; outline: as §1

## Nc1ccc(-c2cc3c(Nc4ccc(OCc5cccc(F)c5)c(Cl)c4)ncnc3s2)cc1
NCI-H226
  growth at 10 µM: 53.5%
HT-29
  growth at 10 µM: 84.5%
MOLT-4
  growth at 10 µM: 30%
A549
  growth at 10 µM: 21.2%
M14
  growth at 10 µM: 51.9%
KM12
  growth at 10 µM: 24%
SN12C
  growth at 10 µM: 48.4%
MDA-MB-231
  growth at 10 µM: 13.4%
U-251
  growth at 10 µM: 57%
SK-MEL-2
  growth at 10 µM: 25.4%
A498
  growth at 10 µM: 39.3%
LOX IMVI
  growth at 10 µM: 24.5%
MCF7
  growth at 10 µM: 26.2%
UO-31
  growth at 10 µM: 19.6%
SK-OV-3
  inhibition of growth at 10 µM: 100%
HL-60(TB)
  growth at 10 µM: 48.2%
NCI-H23
  growth at 10 µM: 68.6%
HCT-15
  growth at 10 µM: 32.9%
SF-539
  growth at 10 µM: 57.4%
NCI-H322M
  inhibition of growth at 10 µM: 75%
SR
  growth at 10 µM: 14.5%
Malme-3M
  growth at 10 µM: 42.1%
HOP-92
  growth at 10 µM: 45.8%
HCC 2998
  growth at 10 µM: 38.6%
RXF 393
  growth at 10 µM: 52.5%
Hs-578T
  growth at 10 µM: 77%
HCT-116
  growth at 10 µM: 50.7%
NCI-H522
  growth at 10 µM: 13.1%
OVCAR-4
  growth at 10 µM: 54.8%
EKVX
  inhibition of growth at 10 µM: 80%
T47D
  growth at 10 µM: 15.4%
SK-MEL-5
  growth at 10 µM: 57.7%

## O=[N+]([O-])c1ccc(-c2cc3c(Nc4ccc(OCc5cccc(F)c5)c(Cl)c4)ncnc3s2)cc1
NCI-H226
  growth at 10 µM: 86.4%
HT-29
  growth at 10 µM: 66.9%
MOLT-4
  growth at 10 µM: 65.7%
A549
  growth at 10 µM: 51.4%
M14
  growth at 10 µM: 77.2%
KM12
  growth at 10 µM: 80%
SN12C
  growth at 10 µM: 83.4%
MDA-MB-231
  growth at 10 µM: 87.8%
U-251
  growth at 10 µM: 55.1%
SK-MEL-2
  growth at 10 µM: 86.2%
A498
  growth at 10 µM: 84.8%
LOX IMVI
  growth at 10 µM: 75.5%
MCF7
  growth at 10 µM: 78.9%
UO-31
  growth at 10 µM: 59.2%
SK-OV-3
  inhibition of growth at 10 µM: 0%
HL-60(TB)
  growth at 10 µM: 79.2%
NCI-H23
  growth at 10 µM: 73.1%
HCT-15
  growth at 10 µM: 63.4%
SF-539
  growth at 10 µM: 99.2%
NCI-H322M
  inhibition of growth at 10 µM: 15%
SR
  growth at 10 µM: 68.6%
Malme-3M
  growth at 10 µM: 94.4%
HOP-92
  growth at 10 µM: 82.1%
HCC 2998
  growth at 10 µM: 97.3%
RXF 393
  growth at 10 µM: 81.3%
Hs-578T
  growth at 10 µM: 94.9%
HCT-116
  growth at 10 µM: 60.2%
NCI-H522
  growth at 10 µM: 68.3%
OVCAR-4
  growth at 10 µM: 89.6%
EKVX
  inhibition of growth at 10 µM: 20%
T47D
  growth at 10 µM: 76.6%
SK-MEL-5
  growth at 10 µM: 92.8%
